Measurements reported in ChEMBL document CHEMBL1155883, “5-Alkyl-6-benzyl-2-(2-oxo-2-phenylethylsulfanyl)pyrimidin-4(3H)-ones, a series of anti-HIV-1 agents of the dihydro-alkoxy-benzyl-oxopyrimidine family with peculiar structure-activity relationship profile” (J Med Chem, 2008).

Legend:
[1] = target: Human immunodeficiency virus type 1 reverse transcriptase (Human immunodeficiency virus 1) (UniProt Q72547)
[2] = system: Human immunodeficiency virus 1; assay: Resistance index, ratio of EC50 for drug-resistant HIV1 isolate with reverse transcriptase Y188L mutation to EC50 for wild type HIV1 NL4-3; assay type: functional
How it was run: (§1)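 Fold resistance is the EC50 against the K103N, Y181C or Y188L mutant strain divided by the EC50 against wt NL4-3. Each EC50 is from MT-4 cells infected in the presence of different drug concentrations, with viability read by MTT at day 5 postinfection.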

[3] = system: Human immunodeficiency virus type 1 reverse transcriptase (Human immunodeficiency virus 1), Q72547 [K103N]
[4] = system: Human immunodeficiency virus 1; assay: Resistance index, ratio of EC50 for drug-resistant HIV1 isolate with reverse transcriptase Y181C mutation to EC50 for wild type HIV1 NL4-3; assay type: functional
How it was run: as §1

[5] = system: Human immunodeficiency virus type 1 reverse transcriptase (Human immunodeficiency virus 1), Q72547 [Y181I]
[6] = system: Human immunodeficiency virus 1; assay: Resistance index, ratio of ID50 for reverse transcriptase Y181I mutant to IC50 for wild-type HIV1 reverse transcriptase
How it was run: (§2)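 Recombinant wt and K103N, L100I or Y181I HIV-1 RT (>95% pure), 2-4 nM. RNA-dependent DNA polymerase assay on 0.5 µg poly(rA)/oligo(dT) 10:1 (0.3 µM 3'-OH ends) with 10 µM [3H]-dTTP and 8% final DMSO. Aliquots taken every 2 min. Inhibitor range 0.2-5× ID50, fitted to a noncompetitive model. Fold resistance is mutant ID50 divided by wt ID50.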

[7] = system: Human immunodeficiency virus 1; assay: Antiviral activity against HIV1 isolates with reverse transcriptase K103N mutation in human MT4 cells assessed as inhibition of virus-induced cytopathogenicity by MTT assay; assay type: functional, organism-based; conditions: Human immunodeficiency virus 1, MT4
How it was run: (§3)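 MT-4 lymphoid cells infected with HIV-1 carrying RT K103N, Y181C or Y188L, in the presence of different drug concentrations. Viable cells counted at day 5 postinfection by MTT colorimetric assay. EC50 is the concentration that inhibits 50% of the HIV-induced cytopathic effect.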

[8] = system: Human immunodeficiency virus 1; assay: Antiviral activity against HIV1 isolates with reverse transcriptase Y188L mutation in human MT4 cells assessed as inhibition of virus-induced cytopathogenicity by MTT assay; assay type: functional, organism-based; conditions: Human immunodeficiency virus 1, MT4
How it was run: as §3

[9] = system: Human immunodeficiency virus 1; assay: Resistance index, ratio of ID50 for reverse transcriptase K103N mutant to IC50 for wild-type HIV1 sreverse transcriptase
How it was run: as §2

[10] = Selectivity index, ratio of CC50 for human MT4 cells to EC50 for HIV1 NL4-3; assay type: toxicity, cell-based; conditions: read-out: Ratio CC50/EC50
How it was run: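 Computed as CC50/EC50. CC50 comes from MTT viability of mock-infected MT-4 cells and EC50 from MTT protection of NL4-3-infected MT-4 cells, both read at day 5.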

[11] = system: Human immunodeficiency virus 1; assay: Resistance index, ratio of ID50 for reverse transcriptase L100I mutant to IC50 for wild-type HIV1 reverse transcriptase
How it was run: as §2

[12] = system: Human immunodeficiency virus 1; assay: Antiviral activity against HIV1 NL4-3 in human MT4 cells assessed as inhibition of virus-induced cytopathogenicity by MTT assay; assay type: functional, organism-based; conditions: Human immunodeficiency virus 1, NL4-3, MT4
How it was run: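 MT-4 lymphoid cells infected with wild-type HIV-1 NL4-3 in the presence of a range of compound concentrations. Viable cells were counted by MTT colorimetric read-out at day 5 post-infection. EC50 is the concentration giving 50% protection from virus-induced cytopathic effect. Means ± SD from at least two or three experiments.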

[13] = Cytotoxicity against human MT4 cells by MTT assay; assay type: cell-based
How it was run: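 Mock-infected MT-4 cells were exposed to a range of compound concentrations. Viability was read by MTT at day 5. CC50 is the concentration that kills 50% of uninfected cells. The top concentration was limited by compound precipitation in culture medium. Means ± SD from at least two or three experiments.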

[14] = system: Human immunodeficiency virus type 1 reverse transcriptase (Human immunodeficiency virus 1), Q72547 [L100I]
[15] = system: Human immunodeficiency virus 1; assay: Resistance index, ratio of EC50 for drug-resistant HIV1 isolate with reverse transcriptase K103N mutation to EC50 for wild type HIV1 NL4-3; assay type: functional
How it was run: as §1

[16] = system: Human immunodeficiency virus 1; assay: Antiviral activity against HIV1 isolates with reverse transcriptase Y181C mutation in human MT4 cells assessed as inhibition of virus-induced cytopathogenicity by MTT assay; assay type: functional, organism-based; conditions: Human immunodeficiency virus 1, MT4
How it was run: as §3

| SMILES | ID50 [1] [µM] | Ratio EC50 [2] | ID50 [3] [µM] | Ratio EC50 [4] | ID50 [5] [µM] | Ratio [6] | EC50 [7] [µM] | EC50 [8] [µM] | Ratio [9] | selectivity ratio [10] | Ratio [11] | EC50 [12] [µM] | CC50 [13] [µM] | ID50 [14] [µM] | Ratio EC50 [15] | EC50 [16] [µM] |
| --- | --- | --- | --- | --- | --- | --- | --- | --- | --- | --- | --- | --- | --- | --- | --- | --- |
| CCc1c(Cc2c(Cl)cccc2Cl)nc(SCC(=O)c2ccc(F)cc2)[nH]c1=O | 0.042 | 5186 | 1.79 | 70 | 0.24 | 6 | 4.7 | 36.3 | 43 | > 7860 | 43 | 0.007 | > 55 | 1.82 | 671 | 0.49 |
| CCc1c(Cc2c(Cl)cccc2Cl)nc(SCC(=O)c2ccccc2)[nH]c1=O | 0.071 | 714 | 1.88 | 7 | 0.33 | 5 | 1.2 | 5 | 26 | > 7430 | 50 | 0.007 | > 52 | 3.54 | 171 | 0.046 |
| CC(C)c1c(Cc2c(F)cccc2Cl)nc(SCC(=O)c2ccccc2)[nH]c1=O | 0.001 | 1540 | 4.5 | 42 | > 40 |  | 3.29 | 7.7 | 4500 | > 2400 | 1300 | 0.005 | > 12 | 1.3 | 658 | 0.21 |
| Cc1c(Cc2c(Cl)cccc2Cl)nc(SCC(=O)c2ccccc2)[nH]c1=O | 0.23 | 232 | 12 | 13 | 1.38 | 6 | 3.79 | 8.82 | 53 | > 1580 | 34 | 0.038 | > 60 | 7.8 | 100 | 0.48 |
| CC(C)c1c(Cc2c(Cl)cccc2Cl)nc(SCC(=O)c2ccccc2)[nH]c1=O | 0.031 | 1375 | 27.7 | 27 | 16.8 | 542 | 5.1 | 5.5 | 894 | > 14000 | 326 | 0.004 | > 56 | 10.1 | 1275 | 0.11 |
| COc1ccc(C(=O)CSc2nc(Cc3c(F)cccc3F)c(C(C)C)c(=O)[nH]2)cc1 | 0.026 | 7350 | 37.3 | 33 | > 40 |  | 17.5 | 14.7 | 1440 | 16500 |  | 0.002 | 33 | > 40 | 8750 | 0.067 |
| COc1ccc(CCSc2nc(Cc3c(Cl)cccc3Cl)c(C)c(=O)[nH]2)cc1 |  | 49286 |  |  |  | 58 |  |  | 123 | > 407000 |  | < 0.00014 | > 57 |  | 6214 |  |
| CCc1c(Cc2c(F)cccc2Cl)nc(SCC(=O)c2ccccc2)[nH]c1=O | 0.008 | 782 | > 40 | 32 | > 40 |  | 1.2 | 9.38 |  | > 1000 | 1210 | 0.012 | > 12 | 9.7 | 100 | 0.39 |
